Screening data (PubChem)
Sampled rows, rich in hits. Any-hit rate of the full collection: about 2.4%.
rRNA inh HTS = inhibitors of bacterial rRNA selective over humanized ribosomes; AID 720706; GFP signal change (wild-type ribosome), % (no concentration beside the values); E. coli WT GFP vs humanized-ribosome RFP mutants, fluorescence, 24 h; stronger effect = lower value; DMSO median 0, no signal -100; 1.6% of 350,000 active;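 active means significant combined selectivity score with lowered wild-type GFP, culture density cut under 30%, mutant RFP and density less affected; inactive means any of these conditions unmet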
PGC1a acetyl inh = PGC1a acetylation modulation, inhibitor mode | inhibition, % at 15.6 µM | 0.17% of 350,000 active | U2OS PGC1a acetylation, AlphaScreen anti-acetyl-lysine; with virally co-expressed GCN5 acetyltransferase | AID 651687;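 active means every replicate shows inhibition of at least 40%; inconclusive means mean inhibition at least 40% but some replicate below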
ARNT-TACC3 inh = disrupts binding between human ARNT and TACC3 | inhibition, % at 9.99 µM | AlphaScreen His-ARNT PAS-B/GST-TACC3 binding, luminescence; TACC3 fragment carries E629A point mutation | 0.66% of 390,000 active | Q9Y6A5;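 active means mean inhibition of replicates at least 50% and at least half of replicates each reaching 50%; inconclusive means half or more replicates reach 50% but mean below 50%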
S100A4 MyoIIA = inhibitors of human S100A4 binding to myosin IIA peptide | P26447 | S100A4/TAMRA-MyoIIA peptide fluorescence polarization | inhibition, % at 10.7 µM | 0.14% of 360,000 active | AID 652163;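 active means mean inhibition of at least 70% across replicates, with every replicate also reaching that level; inconclusive means mean inhibition reaches 70% but some replicates fall short; inactive means mean inhibition below 70%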
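Assay system: human S100A4 monomer with TAMRA-labelled myosin IIA peptide / Buffer or medium: Calcium-containing HEPES buffer, pH 7.2 / Reagent: TAMRA-labelled myosin IIA heavy-chain peptide probe, 5 nM / Compound: one dose per compound / Timing: polarization read 5 min after assay mix addition, stable 5–60 min / Benchmarks: neutral control DMSO, positive control TFP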
Casp6 inh = inhibitors of human caspase-6 | P55212 | purified caspase-6, Z-VEID-R110 cleavage fluorescence | inhibition, % at 12.5 µM | 0.53% of 350,000 active | AID 686996;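 active means mean inhibition across replicates at least about 35%, with every replicate also reaching that limit, limit read from the data; inconclusive means only one of the two criteria met; inactive means neither criterion met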
ERAP1 inh = ERAP1 (human) enzyme inhibition | Q9NZ08 | recombinant ERAP1, Leu-AMC fluorescence, 60 min | inhibition, % at 10.7 µM | 0.15% of 340,000 active | AID 652197;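 active means mean replicate inhibition of at least 30%, or all replicates individually reaching that 30% level; inactive means mean below 30% and not every replicate reaching it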
Target sequence (Q9NZ08 whole entry, looked up): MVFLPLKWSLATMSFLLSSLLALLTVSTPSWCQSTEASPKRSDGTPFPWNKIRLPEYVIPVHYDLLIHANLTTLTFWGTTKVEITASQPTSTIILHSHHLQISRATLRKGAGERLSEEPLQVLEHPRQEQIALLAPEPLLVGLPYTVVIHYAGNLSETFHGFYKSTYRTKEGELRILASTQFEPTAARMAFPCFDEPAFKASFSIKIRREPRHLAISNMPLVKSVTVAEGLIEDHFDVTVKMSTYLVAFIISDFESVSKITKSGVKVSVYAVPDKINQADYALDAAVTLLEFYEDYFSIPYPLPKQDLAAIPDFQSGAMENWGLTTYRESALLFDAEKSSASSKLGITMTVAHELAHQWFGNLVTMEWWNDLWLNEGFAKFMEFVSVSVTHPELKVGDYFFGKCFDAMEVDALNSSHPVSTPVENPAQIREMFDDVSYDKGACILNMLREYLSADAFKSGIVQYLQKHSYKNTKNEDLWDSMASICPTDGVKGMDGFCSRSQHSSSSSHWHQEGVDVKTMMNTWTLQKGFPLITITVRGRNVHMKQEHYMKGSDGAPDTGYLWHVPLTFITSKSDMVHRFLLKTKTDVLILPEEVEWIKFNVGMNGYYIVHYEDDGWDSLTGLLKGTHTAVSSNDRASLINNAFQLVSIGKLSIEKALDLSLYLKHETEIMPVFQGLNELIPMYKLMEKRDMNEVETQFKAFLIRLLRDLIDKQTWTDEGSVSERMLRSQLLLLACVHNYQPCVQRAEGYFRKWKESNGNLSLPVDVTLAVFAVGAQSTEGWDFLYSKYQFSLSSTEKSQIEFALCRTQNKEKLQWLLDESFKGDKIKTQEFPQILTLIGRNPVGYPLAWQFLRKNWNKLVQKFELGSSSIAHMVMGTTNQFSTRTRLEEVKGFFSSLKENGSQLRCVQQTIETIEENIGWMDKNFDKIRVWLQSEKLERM
AID977621 = wild-type E. coli growth inhibition versus H69 humanized strain – H69 mutant RFP, wild-type GFP, cherry-pick, dose response. shares compounds with rRNA inh HTS. fluorescence, 24 h. activity change, negative = inhibition at 50 µM. 1,900 tested, under 10 active. AID 977621;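 active means Wild-type ribosome reporter drop at least double the humanized mutant ribosome reporter drop, growth loss under a set limit; inconclusive means no clear call, values can overlap the other calls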;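 further: wild-type GFP and H69 mutant RFP strains grown together 50/50 in each well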
AID977628 = growth of wild-type and h24-humanized E. coli strains – h24 mutant RFP vs wild-type GFP, cherry-pick, dose response. shares compounds with rRNA inh HTS. E. coli WT GFP strain growth, fluorescence, 24 h. activity change, negative = inhibition at 50 µM. 1,900 tested, under 10 active;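 active means compound lowering the normal-ribosome reporter at least twice as much as the humanized-ribosome reporter, growth loss under a set limit; inconclusive means no clear call, values can overlap the other calls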;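 further: wild-type GFP and h24 humanized RFP strains co-cultured 1 to 1 per well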
Numbers stand for hits.

CN(C)S(=O)(=O)c1ccc2oc(SCC(=O)NCC(F)(F)F)nc2c1 was read as rRNA inh HTS -14.4, PGC1a acetyl inh inactive, ARNT-TACC3 inh inactive, S100A4 MyoIIA inactive, Casp6 inh inactive, ERAP1 inh inactive, AID977621 inconclusive and AID977628 inactive.
`O=C(Nc1ccccc1F)N1C[C@@H]2[C@H](c3ccccc31)[C@@H](CO)N2C(=O)Cc1ccccc1` gave rRNA inh HTS -44, PGC1a acetyl inh inactive, ARNT-TACC3 inh inactive, S100A4 MyoIIA inactive, Casp6 inh inactive, ERAP1 inh inactive and AID977628 inconclusive.
Screening C[C@H](CO)N1C[C@H](C)[C@H](CN(C)C(=O)Nc2ccc(F)cc2)OCCCC[C@H](C)Oc2ccc(NS(=O)(=O)c3ccc(Cl)cc3)cc2C1=O returned rRNA inh HTS inactive, PGC1a acetyl inh inactive, ARNT-TACC3 inh inactive, S100A4 MyoIIA inactive, Casp6 inh inactive and ERAP1 inh inactive.
CCOc1ccccc1NC(=O)Cn1c(-c2ccc(Cl)cc2)noc1=O was read as rRNA inh HTS inactive, PGC1a acetyl inh inactive, ARNT-TACC3 inh inactive, S100A4 MyoIIA inactive, Casp6 inh inactive and ERAP1 inh inactive.
`COc1ccc(CC(=O)Nc2cc(S(=O)(=O)Nc3ccc(OC)cc3)ccc2OC)cc1` gave rRNA inh HTS -18.4, PGC1a acetyl inh inactive, ARNT-TACC3 inh inactive, S100A4 MyoIIA inactive, Casp6 inh inactive, ERAP1 inh inactive, AID977621 inactive and AID977628 inactive.
COc1cc(CC(=O)Nc2nc(C)cs2)cc(OC)c1OC was read as rRNA inh HTS -19.1, ARNT-TACC3 inh inactive, S100A4 MyoIIA inactive, Casp6 inh inactive, ERAP1 inh inactive, AID977621 inactive and AID977628 inactive.
COc1ccc2c3c(n(C)c2c1)[C@@H](CO)N(C(=O)C1CCCCC1)CC31CN(C(=O)c2ccncc2)C1 was read as rRNA inh HTS inactive.
For O=C(NC(O)C(=O)c1ccccc1)c1ccccn1 (stereo not drawn) the results were rRNA inh HTS inactive, ARNT-TACC3 inh inactive, S100A4 MyoIIA inactive, Casp6 inh inactive and ERAP1 inh inactive.
CC1C=Cc2ccccc2N1C(=O)c1ccccc1 (stereo not drawn) was read as rRNA inh HTS -31.6, PGC1a acetyl inh inactive, ARNT-TACC3 inh inactive, S100A4 MyoIIA inactive, Casp6 inh inactive, ERAP1 inh inactive and AID977621 inactive.
Screening O=C(CCC(=O)N1CCN(c2ccc(F)cc2)CC1)c1ccc(F)cc1 returned rRNA inh HTS -20.5, S100A4 MyoIIA inactive, Casp6 inh inactive, ERAP1 inh inactive, AID977621 inactive and AID977628 inactive.
For N#C[C@H]1[C@H](c2ccccc2C2=CCCC2)[C@@H](CO)N1C(=O)NC1CCCC1 the results were rRNA inh HTS inactive, PGC1a acetyl inh inactive, S100A4 MyoIIA inactive, Casp6 inh inactive and ERAP1 inh inactive.
For O=C(Nc1ncccn1)c1ccc([N+](=O)[O-])o1 the results were rRNA inh HTS -17.7, ARNT-TACC3 inh inactive, S100A4 MyoIIA inactive, Casp6 inh inactive, ERAP1 inh inactive, AID977621 inactive and AID977628 inconclusive.
Cc1ccc(C)c(-c2[nH]ncc2CN2CCCC(CO)(Cc3ccccc3C)C2)c1 (stereo not drawn) was read as rRNA inh HTS -30.4, ARNT-TACC3 inh inactive, S100A4 MyoIIA inactive, Casp6 inh inactive, ERAP1 inh inactive and AID977621 inactive.
For CC(C)(C)c1ccc(-c2noc(CCC(=O)NCc3ccco3)n2)cc1 the results were rRNA inh HTS -24, ARNT-TACC3 inh inactive, S100A4 MyoIIA inactive, Casp6 inh inactive, ERAP1 inh inactive, AID977621 inactive and AID977628 inconclusive.
NC(=O)C1CCN(c2cc(Cl)ccc2[N+](=O)[O-])CC1 was read as rRNA inh HTS -22.1, PGC1a acetyl inh inactive, ARNT-TACC3 inh inactive, S100A4 MyoIIA inactive, Casp6 inh inactive, ERAP1 inh inactive and AID977621 inactive.
